Active and inactive are the calls of the source. No cut-off for these calls is given here.
Columns and labels:
Staphylococcus aureus [1] = experiment: Antibacterial activity against Staphylococcus aureus E19977 infected in NMRI mouse assessed as log reduction in intracellular bacterial cfu in peritoneum at 200 mg/kg, sc administered as single dose 2 hrs after infection measured between 4 to 19 hrs; format: functional, organism-based; parameters: dose 200 mg/kg
In short: (§1)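 NMRI mice were infected i.p. and given one or three doses (every 8 h), starting 2 h post-inoculation, at 200 mg/kg or 60 mg/kg, four mice per group. Peritoneal washes were sampled over 19 h of treatment. Total, extracellular and intracellular CFU/ml (lysostaphin separation) were compared with the pretreatment level; mean ± range, n = 2. Untreated controls were sampled only at 6 h of infection.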

Staphylococcus aureus [2] = experiment: Antibacterial activity against Staphylococcus aureus E19977 infected in NMRI mouse assessed as log reduction in bacterial cfu in peritoneum at 60 mg/kg, sc administered as single dose 2 hrs after infection measured within 4 hrs; format: functional; details: route subcutaneous
In short: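 Female NMRI mice were infected i.p. with S. aureus E19977 (10^7.7 CFU/ml, 0.5 ml, 5% mucin). They were treated 2 h post-inoculation with a single 60 mg/kg dose and sampled after 4 h of treatment. Peritoneal-wash CFU were plated on blood agar. Δlog10 CFU/ml was calculated against vehicle-treated controls with the same infection duration.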

Staphylococcus aureus [3] = experiment: Bactericidal activity against Staphylococcus aureus E19977 assessed as log reduction in cfu at 2 mg/liter after 24 hrs by time-kill study; format: functional, organism-based
In short: (§2)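 In vitro kinetic model simulating antibiotic elimination without inoculum change. Exponential-phase E19977 was added at a final 10^6.3 CFU/ml. Starting drug concentration matched the human free peak, with the human half-life simulated. Samples were plated on 5% blood agar at 0, 2, 4, 6, 8, 12 and 24 h, with growth controls in each run. Results are shown as mean and range, n = 2.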

Staphylococcus aureus [4] = experiment: Bactericidal activity against Staphylococcus aureus E19977 assessed as log reduction in cfu at 1.5 mg/liter after 24 hrs by time-kill study; format: functional, organism-based; in short: as §2
Staphylococcus aureus [5] = experiment: Bactericidal activity against Staphylococcus aureus E19977 assessed as log reduction in cfu at 0.5 mg/liter after 24 hrs by time-kill study; format: functional, organism-based; in short: as §2
Staphylococcus aureus [6] = experiment: Antibacterial activity against Staphylococcus aureus E19977 infected in NMRI mouse assessed as log reduction in bacterial cfu in peritoneum at 200 mg/kg, sc administered 2 hrs after infection measured after 4 hrs; format: functional, organism-based; parameters: dose 200 mg/kg
In short: (§3)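 Dose–response in i.p.-infected NMRI mice (mucin adjuvant). Single doses of 200, 60, 30, 20 or 10 mg/kg were given 2 h after inoculation, with 4–16 mice per group. Peritoneal wash was sampled 4 h later and split by lysostaphin/centrifugation into total, extra- and intracellular counts, then expressed as Δlog10 CFU/ml against log dose. Vehicle controls were plotted as 0.3 mg/kg. Hill fit (variable slope); static dose interpolated.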

Staphylococcus aureus [7] = experiment: Antibacterial activity against Staphylococcus aureus E19977 infected in NMRI mouse assessed as log reduction in intracellular bacterial cfu in peritoneum at 200 mg/kg, sc administered 2 hrs after infection measured after 4 hrs; format: functional, organism-based; parameters: dose 200 mg/kg; in short: as §3
Staphylococcus aureus [8] = experiment: Antibacterial activity against Staphylococcus aureus E19977 infected in NMRI mouse assessed as log reduction in extracellular bacterial cfu in peritoneum at 200 mg/kg, sc administered 2 hrs after infection measured after 4 hrs; format: functional, organism-based; parameters: dose 200 mg/kg; in short: as §3
Staphylococcus aureus [9] = experiment: Antibacterial activity against Staphylococcus aureus E19977 infected in NMRI mouse assessed as log reduction in bacterial cfu in peritoneum at 60 mg/kg, sc administered as single dose 1 hr after infection measured after 4 hrs; format: functional, organism-based; parameters: dose 60 mg/kg
In short: (§4)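 NMRI mice were infected i.p. with S. aureus E19977 in 5% mucin. A single dose (60 mg/kg or 10 mg/kg) was given 1, 2 or 3 h after inoculation, four mice per group. Peritoneal wash was sampled after 4 h of treatment and separated into total, extracellular and intracellular counts by lysostaphin/centrifugation. Δlog10 CFU/ml was calculated against vehicle-treated mice infected for the same time (5, 6 or 7 h).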

Staphylococcus aureus [10] = experiment: Antibacterial activity against Staphylococcus aureus E19977 infected in NMRI mouse assessed as log reduction in bacterial cfu in peritoneum at 60 mg/kg, sc administered as single dose 2 hrs after infection measured after 4 hrs; format: functional, organism-based; parameters: dose 60 mg/kg; in short: as §4
Staphylococcus aureus [11] = experiment: Antibacterial activity against Staphylococcus aureus E19977 infected in NMRI mouse assessed as log reduction in bacterial cfu in peritoneum at 60 mg/kg, sc administered as single dose 3 hrs after infection measured after 4 hrs; format: functional, organism-based; parameters: dose 60 mg/kg; in short: as §4
Staphylococcus aureus [12] = experiment: Antibacterial activity against Staphylococcus aureus E19977 infected in NMRI mouse assessed as log reduction in intracellular bacterial cfu in peritoneum at 60 mg/kg, sc administered as single dose 1 hr after infection measured after 4 hrs; format: functional, organism-based; parameters: dose 60 mg/kg; in short: as §4
Staphylococcus aureus [13] = experiment: Antibacterial activity against Staphylococcus aureus E19977 infected in NMRI mouse assessed as log reduction in intracellular bacterial cfu in peritoneum at 60 mg/kg, sc administered as single dose 3 hrs after infection measured after 4 hrs; format: functional, organism-based; parameters: dose 60 mg/kg; in short: as §4
Staphylococcus aureus [14] = experiment: Antibacterial activity against Staphylococcus aureus E19977 infected in NMRI mouse assessed as log reduction in extracellular bacterial cfu in peritoneum at 60 mg/kg, sc administered as single dose 1 hr after infection measured after 4 hrs; format: functional, organism-based; parameters: dose 60 mg/kg; in short: as §4
Staphylococcus aureus [15] = experiment: Antibacterial activity against Staphylococcus aureus E19977 infected in NMRI mouse assessed as log reduction in extracellular bacterial cfu in peritoneum at 60 mg/kg, sc administered as single dose 2 hrs after infection measured after 4 hrs; format: functional, organism-based; parameters: dose 60 mg/kg; in short: as §4
Staphylococcus aureus [16] = experiment: Antibacterial activity against Staphylococcus aureus E19977 infected in NMRI mouse assessed as log reduction in extracellular bacterial cfu in peritoneum at 60 mg/kg, sc administered as single dose 3 hrs after infection measured after 4 hrs; format: functional, organism-based; parameters: dose 60 mg/kg; in short: as §4
Staphylococcus aureus [17] = experiment: Antibacterial activity against Staphylococcus aureus E19977 infected in NMRI mouse assessed as log reduction in extracellular bacterial cfu in peritoneum at 10 to 200 mg/kg, sc administered 2 hrs after infection measured after 4 hrs; format: functional, organism-based; in short: as §3
Staphylococcus aureus [18] = experiment: Antibacterial activity against Staphylococcus aureus E19977 infected in NMRI mouse assessed as log reduction in bacterial cfu in peritoneum at 200 mg/kg, sc administered 2 hrs after infection evry 8 hrs as three-dose regimen measured after 19 hrs; format: functional; details: route subcutaneous
In short: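 Female outbred NMRI mice (25 to 30 g) were infected i.p. with 0.5 ml of 10^7.7 CFU/ml S. aureus E19977 in 5% (wt/vol) mucin. The first dose was given 2 h after inoculation, either once or as three doses every 8 h, with four mice per group. Mice were euthanized 19 h after treatment onset and washed peritoneally with 2.0 ml saline. Total CFU were counted by duplicate spotting of 10-fold dilutions on 5% blood agar.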

Staphylococcus aureus [19] = experiment: Antibacterial activity against Staphylococcus aureus E19977 infected in NMRI mouse assessed as log reduction in intracellular bacterial cfu in peritoneum at 200 mg/kg, sc administered 2 hrs after infection evry 8 hrs as three-dose regimen measured after 19 hrs; format: functional, organism-based; parameters: dose 200 mg/kg; in short: as §1
Staphylococcus aureus [20] = experiment: Antibacterial activity against Staphylococcus aureus E19977 infected in NMRI mouse assessed as log reduction in extracellular bacterial cfu in peritoneum at 200 mg/kg, sc administered 2 hrs after infection evry 8 hrs as three-dose regimen measured after 19 hrs; format: functional; details: route subcutaneous
[21] = Cmax in human at 1000 mg, po; format: ADME, organism-based; parameters: dose 1000 mg, route oral; details: in vivo
Serum = experiment: Protein binding in human serum at 1000 mg, po; format: ADME, organism-based; details: in vivo
[22] = Half life in human at 1000 mg, po; format: ADME, organism-based; details: in vivo

Compound: Cc1onc(-c2c(Cl)cccc2Cl)c1C(=O)N[C@@H]1C(=O)N2[C@@H]1SC(C)(C)[C@@H]2C(=O)O [DICLOXACILLIN]
- Activity (Staphylococcus aureus [1]): inactive
- FC (Staphylococcus aureus [2]): <1
- Activity (Staphylococcus aureus [3]): inactive
- Activity (Staphylococcus aureus [4]): inactive
- Activity (Staphylococcus aureus [5]): inactive
- Activity (Staphylococcus aureus [6]): Active
- Activity (Staphylococcus aureus [7]): inactive
- Activity (Staphylococcus aureus [8]): Active
- Activity (Staphylococcus aureus [9]): Active
- Activity (Staphylococcus aureus [10]): inactive
- Activity (Staphylococcus aureus [11]): inactive
- Activity (Staphylococcus aureus [12]): Active
- Activity (Staphylococcus aureus [13]): inactive
- Activity (Staphylococcus aureus [14]): Active
- Activity (Staphylococcus aureus [15]): inactive
- Activity (Staphylococcus aureus [16]): inactive
- Activity (Staphylococcus aureus [17]): Dose-dependent effect
- FC (Staphylococcus aureus [18]): 2
- Activity (Staphylococcus aureus [19]): inactive
- FC (Staphylococcus aureus [20]): 2
- Cmax [21]: 30000 ng/mL
- Activity (Serum): 95%
- half-life [22]: 1 h

— ChEMBL document CHEMBL1649157, “Intracellular activity of antibiotics against Staphylococcus aureus in a mouse peritonitis model” (Antimicrob Agents Chemother, 2009)
